Molecules are shown by their SMILES. In brackets after ≈: the same amount, converted by molar mass. Structures can show the parent of a compound that is named as a salt. Activity calls are given as the source filed them. No cut-off for these calls is given here.

The test system of experiment [1] is Mycobacterium tuberculosis. Kind of experiment: Antimycobacterial activity against Mycobacterium tuberculosis H37Ra by microplate alamar blue assay. The class given is functional. The gist of the method:
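MABA against M. tuberculosis H37Ra grown in Middlebrook 7H9 broth; MIC read. Isoniazid and kanamycin sulfate run as reference drugs in the same experiment as samples.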

Experiment [2] concerns Vero. Kind of experiment: Cytotoxicity against african green monkey Vero cells. The class given is functional, cell-based. Particulars: Chlorocebus sabaeus. The method, boiled down:
(§1)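 Colorimetric cytotoxicity method (Skehan) on Vero, KB, NCI-H187 (small-cell lung cancer) and BC (breast cancer) cells; IC50 derived; ellipticine as reference compound.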

For experiment [3], the system named is KB. Kind of experiment: Cytotoxicity against human KB cells. The class given is functional, cell-based. The method, boiled down:
as §1

Experiment [4] in a line: Cytotoxicity against human BC cells. It counts as functional, cell-based. The method, boiled down:
as §1

Experiment [5] relates to NCI-H187. Kind of experiment: Cytotoxicity against human NCI-H187 cells. The class given is functional, cell-based. The method, boiled down: as §1
The test system of experiment [6] is Vero. Kind of experiment: Cytotoxicity against african green monkey Vero cells at 419.8 uM. It counts as functional, cell-based. Particulars: Chlorocebus sabaeus. The method, boiled down: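 Vero cells tested at 419.8 µM using the Skehan colorimetric cytotoxicity method; ellipticine reference.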
Experiment [7] concerns BC. Kind of experiment: Cytotoxicity against human BC cells at 167.9 uM. It counts as functional, cell-based. The method, boiled down:
(§2)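 BC, KB and NCI-H187 cells tested at 167.9 µM using the Skehan colorimetric cytotoxicity method; ellipticine reference.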

Experiment [8] relates to KB. Kind of experiment: Cytotoxicity against human KB cells at 167.9 uM. It counts as functional, cell-based. The method, boiled down:
as §2

For experiment [9], the system named is NCI-H187. Kind of experiment: Cytotoxicity against human NCI-H187 cells at 167.9 uM. It counts as functional, cell-based. The gist of the method: as §2

As for `NC[C@H]1O[C@H](O[C@H]2[C@H](O)[C@@H](O[C@H]3O[C@H](CO)[C@@H](O)[C@H](N)[C@H]3O)[C@H](N)C[C@@H]2N)[C@H](O)[C@@H](O)[C@@H]1O` [KANAMYCIN SULFATE], the MIC in experiment [1] is 3.4 µM.
For `Cc1c2ccncc2c(C)c2c1[nH]c1ccccc12` [ELLIPTECINE], the IC50 in experiment [2], in experiment [3], in experiment [4] and in experiment [5] was 800 nM in each case.
On to `O=C(O)CC[N+](=O)[O-]`, for which the result in [6], in experiment [7], in [8] and in [9] was inactive. Besides, it took 3.3 µM (≈ 0.393 µg/mL) to inhibit growth in experiment [1] (MIC).
The compound `NNC(=O)c1ccncc1` [ISONIAZID] yielded a minimum inhibitory concentration (MIC) in experiment [1] of 0.29 µM (≈ 0.0398 µg/mL).

(Values after ChEMBL document CHEMBL1141756, “3-Nitropropionic acid (3-NPA), a potent antimycobacterial agent from endophytic fungi: is 3-NPA in some plants produced by endophytes?” (J Nat Prod, 2005).)
